High-throughput results as filed in PubChem BioAssay.
An excerpt weighted towards active compounds, which were near 1.5% of everything screened.
C2C12 statin: suppressors of statin myotoxicity in C2C12 myotubes, primary screen, cell-based, single point, plate reader | C2C12 myotubes + simvastatin, ATP luminescence, 48 h; scaled: DMSO 0, geranylgeraniol control 100 | rescue of ATP level, % at 7.49 µM | hit rate 0.78% among 330,000;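 active means mean ATP rescue above about 67%, or every replicate alone reaching that limit, limit read from the data, passing the limit was not always enough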;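 further: myotubes were challenged with 10 µM simvastatin during compound exposure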
SUMO Mot1 rescue: yeast Mot1-301 growth rescue at high temperature, primary screen, SUMOylation pathway inhibitor project, S. cerevisiae, ATP luminescence, 38.5C; AID 2716, 2010; hit rate 1% among 320,000; S. cerevisiae Mot1-301 growth rescue; percent above DMSO median, 100 means doubled; growth rescue, % at 18.8 µM;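 active means every valid replicate shows activation above 250% relative to neutral control wells; inactive means the rest, any valid replicate at or below 250%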;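 further: OY570 slx delta 5 strain wells were the positive control but not used for scaling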
Cneo AK release: Cryptococcus neoformans cell lysis inducers, primary screen, AK release luminescence, single concentration | C. neoformans lysis, adenylate kinase release luminescence, 4 h; normalised: neutral wells 0, clomiphene wells 100 | hit rate 0.2% among 360,000 | lysis activity, % at 15 µM;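 active means mean lysis activity across replicates of at least 80%, whatever share of replicates individually reach that level; inactive means mean lysis activity below 80%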
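read-out = cell lysis signal | test system = log-phase Cryptococcus neoformans yeast cells | input = cells at 5 × 10^6 per mL | medium = fresh YPD growth medium | signal = luminescent adenylate kinase detection reagent | timing = 4 h at 37 °C static, read 1 h later | dosing = single dose | controls = Clomiphene as positive lysis control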
An asterisk follows results filed as active; / = no result given.

SMILES | C2C12 statin | SUMO Mot1 rescue | Cneo AK release
C#CCNC(=O)C1=C[C@@H](C(C)(C)C)C[C@@H](OCCCCO)O1 | / | / | -6.1
O=C(Nc1ccccc1)NN1CC(=O)N(c2ccc(Cl)cc2)CC1=O | / | -2.1 | /
CC(C)CC(NC(=O)C(CC(C)C)NC(=O)OC(C)(C)C)C(N)=O (centres undefined) | 17.3 | 6.8 | /
CO[C@@H]1CN(C)C(=O)c2ccc(NS(C)(=O)=O)cc2OC[C@@H](C)N(C(=O)C2CC2)C[C@@H]1C | -1.6 | / | 54.2
COc1ccc(Cn2nnnc2C(c2cc3cc(C)ccc3[nH]c2=O)N2CCOCC2)cc1 (centres undefined) | -13.0 | -30.2 | 0.7
O=C(N1CCCCCC1)N1CCN(S(=O)(=O)N2CCCCC2)CC1 | 100.7* | 5.0 | 6.4
C[C@@H]1CCCCO[C@H](CN(C)S(=O)(=O)c2cccs2)[C@@H](C)CN([C@H](C)CO)C(=O)c2cc(NS(C)(=O)=O)ccc2O1 | -7.9 | / | -2.3
Cc1ccc(CNC(=S)Nc2ccc(OC(F)F)cc2C)cc1 | / | -4.9 | /
CC(=O)N(C)C[C@H]1Oc2cc(C#CCC(C)C)ccc2S(=O)(=O)N([C@H](C)CO)C[C@@H]1C | 8.0 | / | 0.6
COc1cc(C)c(S(=O)(=O)N2CCCC2)cc1C(C)C | 7.5 | 1.0 | /
C[C@@H]1CCCCO[C@H](CN(C)S(=O)(=O)c2cccs2)[C@@H](C)CN([C@@H](C)CO)C(=O)c2cc(N(C)C)ccc2O1 | 15.5 | / | -2.0
CCOCCCNC(=O)c1ccc(NC(C)=O)cc1 | 3.6 | 17.3 | 0.4
C[C@@H]1CN([C@@H](C)CO)C(=O)c2cc(NC(=O)Nc3ccc4c(c3)OCO4)ccc2O[C@@H]1CN(C)Cc1ccccc1 | -18.6 | / | -2.7
COc1cc(C)c(-c2cc(C(=O)O)c(C)o2)cc1C(C)C | 95.3* | -30.1 | -1.8
CCOC(=O)c1cnn(-c2ccccc2)c1-c1ccccc1 | 3.3 | / | -0.9
C[C@H](CO)N1C[C@H](C)[C@@H](CN(C)Cc2ccccc2F)Oc2ncc(C3=CCCC3)cc2C1=O | 10.5 | / | 0.1
CCC(C)NS(=O)(=O)c1ccc(NC(C)=O)cc1 (centres undefined) | -5.3 | 4.2 | 0.5
CC[C@]12CCCN3CCc4c(n(c5ccccc45)C(=O)C1)[C@@H]32 | 5.5 | -20.9 | 1.9
CO[C@H]1CN(C)C(=O)c2ccc(NC(=O)Nc3ccccc3F)cc2OC[C@H](C)N(C(C)=O)C[C@@H]1C | -7.8 | / | 50.7
CCC(=O)N[C@H]1C=C[C@@H](CC(=O)NCc2ccccc2OC)O[C@@H]1CO | 2.2 | / | -1.3
Cc1cc(=O)[nH]c(Nc2c(C)n(C)n(-c3ccccc3)c2=O)n1 | 123.8* | 673.1 | 2.2
Cc1cccc(-c2ccc([C@@H]3[C@@H](CO)N4CCCCN(S(=O)(=O)c5ccccc5C)C[C@@H]34)cc2)c1 | / | / | 107.6*
COc1ccc(S(=O)(=O)N2CCN(Cc3cccc(Cl)c3)CC2)cc1 | 105.3* | / | -0.2
Cc1ccc(S(=O)(=O)N[C@H]2CC[C@@H](CCNC(=O)C3CCCC3)O[C@@H]2CO)cc1 | 4.9 | / | -1.3
C[C@H]1CN([C@@H](C)CO)S(=O)(=O)c2ccc(/C=C/c3ccccc3)cc2O[C@H]1CN(C)C | 12.6 | / | 54.3
SMILES | C2C12 statin | SUMO Mot1 rescue | Cneo AK release
Cn1c(CNC(=O)c2ccco2)nnc1SCC(=O)N1c2ccccc2Sc2ccccc21 | 93.5* | -17.4 | -0.7
COc1ccc(NC(=O)N[C@H]2CC[C@H](CCn3cc(C4(O)CCCC4)nn3)O[C@@H]2CO)cc1 | 6.9 | / | -1.8
C[C@@H]1CN([C@H](C)CO)C(=O)c2cc(NC(=O)NC3CCCCC3)ccc2O[C@@H](C)CCCCO[C@@H]1CN(C)S(=O)(=O)c1ccc(F)cc1 | / | / | -2.6
COc1cc(OC)cc(-c2nnc(SCC(=O)N3CCCc4ccccc43)o2)c1 | 107.9* | -18.2 | 11.0
CCn1c(SCC(=O)N2CCc3ccccc32)nc2c(c1=O)SC(C)C2 (centres undefined) | 0.8 | 342.8* | 0.9
Cc1nc(N2CCN(c3ccccc3)CC2)[nH]c(=O)c1CCC(C)C | 86.4* | 13.7 | -2.6
Cc1cccc(-c2ccc([C@H]3[C@@H](CO)N4CCCCN(C(=O)c5ccc6c(c5)OCO6)C[C@@H]34)cc2)c1 | 68.6* | / | 0.5
Cc1cc2nc(-c3ccc(NC(=O)C(C)C)cc3)oc2cc1C | / | 8.9 | /
O=C(C[C@H]1CC[C@@H]2[C@H](COC[C@H](O)CN2C(=O)c2ccccc2)O1)NCCCN1CCOCC1 | -5.6 | / | 0.8
CCc1ccc([C@@H]2CC=C(C(=O)O)[C@H](c3ccc(Br)cc3)N2S(=O)(=O)c2ccc(C)cc2)cc1 | 21.6 | 300.2* | -6.9
O=C(C[C@@H]1C=C[C@@H](NC(=O)Nc2cc(F)ccc2F)[C@@H](CO)O1)NCCCN1CCOCC1 | -3.0 | / | 27.2
Cc1noc(C)c1S(=O)(=O)Nc1ccc2c(c1)C(=O)N([C@@H](C)CO)C[C@@H](C)[C@@H](CN(C)C(=O)Nc1ccc(C(F)(F)F)cc1)OCCCC[C@H](C)O2 | / | / | 0.7
CC(C)C(=O)Nc1cccc(-c2nc3ccccc3o2)c1 | -13.3 | 18.7 | -0.7
NC(=O)NCC#Cc1ccc2c(c1)[C@]1(C(=O)N2)[C@H](c2ccccc2OCCO)N2[C@H](c3ccccc3)[C@H](c3ccccc3)OC(=O)[C@H]2[C@@H]1C(=O)O | / | / | 0.4
CN1c2ccc(C#Cc3cccnc3)cc2[C@@H]2[C@@H](CCN2C(=O)C2CC2)[C@H]1CO | -8.1 | / | -6.3
COCC(=O)N1C[C@@H](C)[C@@H](OC)CN(C)C(=O)c2cc(NC(=O)c3ccc(OC)cc3)ccc2OC[C@@H]1C | -14.2 | / | -0.2
CCOC(=O)c1c(C)[nH]c(C)c1C(=O)CSc1nc2ccccc2n1CC | / | 0.3 | /
C[C@@H]1CN([C@@H](C)CO)C(=O)c2cccc(N(C)C)c2O[C@H]1CN(C)Cc1ccc(Cl)c(Cl)c1 | -70.5 | / | 4.5
Cc1ccc(C(=O)NCCNc2ccc(Cl)cc2[N+](=O)[O-])o1 | / | 6.0 | 7.1
CCOC(=O)CNc1c(-c2ccccc2)nc2ccc(Cl)cn12 | 98.5* | -6.4 | -1.1
COc1ccc(/C(O)=C2/C(=O)C(=O)N(CCN(C)C)C2c2ccccn2)cc1OC (centres undefined) | 117.7* | -8.6 | 0.9
CCCC#Cc1ccc2c(c1)O[C@H](CN(C)C)[C@@H](C)CN([C@H](C)CO)S2(=O)=O | 12.1 | / | 11.1
CCCC#Cc1cnc2c(c1)C(=O)N([C@@H](C)CO)C[C@H](C)[C@H](CN(C)C(=O)c1cccc(F)c1)O2 | 16.8 | / | -1.0
COc1ccc(OC(=O)N(C)C[C@H]2OCc3cn(nn3)CCCC(=O)N([C@@H](C)CO)C[C@H]2C)cc1 | 16.4 | / | -14.2
